Laboratory results as given in ChEMBL document CHEMBL1629581, “Diverse cytomegalovirus UL27 mutations adapt to loss of viral UL97 kinase activity under maribavir” (Antimicrob Agents Chemother, 2009).
pEC50: −log10 of the molar value. Activity calls are given as the source filed them. The rule behind the calls is not given here.

What was measured:
Human betaherpesvirus 5 [1] = assay: Antiviral activity against Human cytomegalovirus T2767 expressing UL27 kinase with L193Fmutant gene by SEAP yield reduction assay; type: functional, organism-based; settings: Human betaherpesvirus 5, T2767
Outline: (§1)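 Cell-free virus was put on 6-day-old human embryonic lung fibroblast monolayers at MOI 0.01 to 0.02 and cultured 6 days across a maribavir range (six wells per assay). Supernatant SEAP was read by chemiluminescent substrate, and EC50 was derived by curve fitting. Values are the mean and standard error of at least 12 replicates over at least four dates. T2211 was run alongside on every date.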

Human betaherpesvirus 5 [2] = assay: Antiviral activity against Human cytomegalovirus T2899 expressing wild type UL27 kinase with N289D, D298G, N300G, P307L,V310A, D351N, I367V mutant gene by SEAP yield reduction assay; type: functional, organism-based; settings: Human betaherpesvirus 5, T2899; outline: as §1
Human betaherpesvirus 5 [3] = assay: Antiviral activity against Human cytomegalovirus T3037 expressing UL27 kinase with L426F mutant gene by SEAP yield reduction assay; type: functional, organism-based; settings: Human betaherpesvirus 5, T3037; outline: as §1
Human betaherpesvirus 5 [4] = assay: Antiviral activity against Human cytomegalovirus T2981 expressing UL27 kinase with W153R mutant gene by SEAP yield reduction assay; type: functional, organism-based; settings: Human betaherpesvirus 5, T2981; outline: as §1
Human betaherpesvirus 5 [5] = assay: Antiviral activity against Human cytomegalovirus clinical T2294 harboring UL97 T409 mutant gene with UL27 V353E mutant gene by SEAP yield reduction assay relative to wild type; type: functional
Human betaherpesvirus 5 [6] = assay: Antiviral activity against Human cytomegalovirus T3020 expressing UL27 kinase with E22stop gene by SEAP yield reduction assay; type: functional, organism-based; settings: Human betaherpesvirus 5, T3020; outline: as §1
Human betaherpesvirus 5 [7] = assay: Antiviral activity against Human cytomegalovirus clinical isolate C076 harboring UL97 V353A mutant gene with UL27 del 301 to 311 codon by SEAP yield reduction assay relative to wild type; type: functional
Human betaherpesvirus 5 [8] = assay: Ratio of EC50 for Human cytomegalovirus T3053 expressing UL27 kinase with V353E mutant gene to EC50 for Human cytomegalovirus T2211 expressing wild type UL27 gene; type: functional
Outline: (§2)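 Each strain's maribavir EC50 comes from a 6-day SEAP yield reduction in human embryonic lung fibroblasts at MOI 0.01 to 0.02, fitted from supernatant chemiluminescence over at least 12 replicates on at least four dates. It is expressed relative to the EC50 of baseline strain T2211 assayed simultaneously on the same setup dates.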

Human betaherpesvirus 5 [9] = assay: Antiviral activity against Human cytomegalovirus T2890 expressing UL97 kinase with V353A mutant gene by SEAP yield reduction assay; type: functional, organism-based; settings: Human betaherpesvirus 5, T2890; outline: as §1
Human betaherpesvirus 5 [10] = assay: Antiviral activity against 0.01 to 0.02 MOI of Human cytomegalovirus T2899 expressing wild type UL97 kinase with N289D, D298G, N300G, P307L,V310A, D351N, I367V mutant gene assessed as growth inhibition at day 6 by SEAP yield reduction assay relative to control; type: functional, organism-based
Human betaherpesvirus 5 [11] = assay: Antiviral activity against Human cytomegalovirus T3053 expressing UL27 kinase with V353E mutant gene by SEAP yield reduction assay; type: functional, organism-based; settings: Human betaherpesvirus 5, T3053; outline: as §1
Human betaherpesvirus 5 [12] = assay: Antiviral activity against 0.01 to 0.02 MOI of Human cytomegalovirus T2898 expressing UL27 kinase with W362stop gene N289D, D298G, N300G, P307L, V310A, D351N, I367V mutant gene assessed as growth inhibition at day 6 by SEAP yield reduction assay relative to control; type: functional, organism-based
Human betaherpesvirus 5 [13] = assay: Ratio of EC50 for Human cytomegalovirus T2931 expressing UL27 kinase 301 to 311 deletion with frame shift mutation at 311 codon to EC50 for Human cytomegalovirus T2211 expressing wild type UL27 gene; type: functional; outline: as §2
Human betaherpesvirus 5 [14] = assay: Antiviral activity against Human cytomegalovirus T2898 expressing UL27 kinase with W362stop gene N289D, D298G, N300G, P307L, V310A, D351N, I367V mutant gene by SEAP yield reduction assay; type: functional, organism-based; settings: Human betaherpesvirus 5, T2898; outline: as §1
Human betaherpesvirus 5 [15] = assay: Antiviral activity against Human cytomegalovirus T2211 expressing wild type UL27 kinase by SEAP yield reduction assay; type: functional, organism-based; settings: Human betaherpesvirus 5, T2211; outline: as §1
Human betaherpesvirus 5 [16] = assay: Ratio of EC50 for Human cytomegalovirus T2899 expressing wild type UL27 kinase with N289D, D298G, N300G, P307L,V310A, D351N, I367V mutant gene to EC50 for Human cytomegalovirus T2211 expressing wild type UL27 gene; type: functional; outline: as §2
Human betaherpesvirus 5 [17] = assay: Antiviral activity against Human cytomegalovirus clinical T2294 harboring UL97 T409M mutant gene with UL27 W153R mutant gene by SEAP yield reduction assay relative to wild type; type: functional
Human betaherpesvirus 5 [18] = assay: Antiviral activity against Human cytomegalovirus T2931 expressing UL27 kinase 301 to 311 deletion with frame shift mutation at 311 codon by SEAP yield reduction assay; type: functional, organism-based; settings: Human betaherpesvirus 5, T2931; outline: as §1
Human betaherpesvirus 5 [19] = assay: Antiviral activity against 0.01 to 0.02 MOI of Human cytomegalovirus T2266 harboring UL97 deletion of 537 through the end mutant gene assessed as growth inhibition at day 6 by SEAP yield reduction assay relative to control; type: functional, organism-based
Human betaherpesvirus 5 [20] = assay: Ratio of EC50 for Human cytomegalovirus T2767 expressing UL27 kinase with L193Fmutant gene to EC50 for Human cytomegalovirus T2211 expressing wild type UL27 gene; type: functional; outline: as §2
Human betaherpesvirus 5 [21] = assay: Ratio of EC50 for Human cytomegalovirus T2981 expressing UL27 kinase with W153R mutant gene to EC50 for Human cytomegalovirus T2211 expressing wild type UL27 gene; type: functional; outline: as §2
Human betaherpesvirus 5 [22] = assay: Antiviral activity against Human cytomegalovirus T2867 expressing UL27 kinase with A269T mutant gene by SEAP yield reduction assay; type: functional, organism-based; settings: Human betaherpesvirus 5, T2867; outline: as §1
Human betaherpesvirus 5 [23] = assay: Ratio of EC50 for Human cytomegalovirus T2890 expressing UL97 kinase with V353A mutant gene to EC50 for Human cytomegalovirus T2211 expressing wild type UL27 gene; type: functional; outline: as §2
Human betaherpesvirus 5 [24] = assay: Ratio of EC50 for Human cytomegalovirus T3037 expressing UL27 kinase with L426F mutant gene to EC50 for Human cytomegalovirus T2211 expressing wild type UL27 gene; type: functional; outline: as §2
Human betaherpesvirus 5 [25] = assay: Ratio of EC50 for Human cytomegalovirus T2898 expressing UL27 kinase with W362stop gene N289D, D298G, N300G, P307L, V310A, D351N, I367V mutant gene to EC50 for Human cytomegalovirus T2211 expressing wild type UL27 gene; type: functional; outline: as §2
Human betaherpesvirus 5 [26] = assay: Ratio of EC50 for Human cytomegalovirus T3020 expressing UL27 kinase with E22stop gene to EC50 for Human cytomegalovirus T2211 expressing wild type UL27 gene; type: functional; outline: as §2
Human betaherpesvirus 5 [27] = assay: Ratio of EC50 for Human cytomegalovirus T2867 expressing UL27 kinase with A269T mutant gene to EC50 for Human cytomegalovirus T2211 expressing wild type UL27 gene; type: functional; outline: as §2
Human betaherpesvirus 5 [28] = assay: Antiviral activity against 0.01 to 0.02 MOI of Human cytomegalovirus T2867 expressing UL27 kinase with A269T mutant gene assessed as growth inhibition at day 6 by SEAP yield reduction assay relative to control; type: functional, organism-based
Human betaherpesvirus 5 [29] = assay: Antiviral activity against Human cytomegalovirus T3019 expressing UL27 kinase with 218delC mutant gene by SEAP yield reduction assay; type: functional, organism-based; settings: Human betaherpesvirus 5, T3019; outline: as §1
Human betaherpesvirus 5 [30] = assay: Antiviral activity against Human cytomegalovirus clinical T2294 harboring UL97 T409 mutant gene with UL27 E22stop mutant gene by SEAP yield reduction assay relative to wild type; type: functional
Human betaherpesvirus 5 [31] = assay: Antiviral activity against 0.01 to 0.02 MOI of Human cytomegalovirus T2931 expressing UL27 kinase 301 to 311 deletion with frame shift mutation at 311 codon assessed as growth inhibition at day 6 by SEAP yield reduction assay relative to control; type: functional, organism-based
Human betaherpesvirus 5 [32] = assay: Ratio of EC50 for Human cytomegalovirus T3019 expressing UL27 kinase with 218delC mutant gene to EC50 for Human cytomegalovirus T2211 expressing wild type UL27 gene; type: functional; outline: as §2

Structure (SMILES): CC(C)Nc1nc2cc(Cl)c(Cl)cc2n1[C@H]1O[C@@H](CO)[C@H](O)[C@@H]1O [MARIBAVIR]
- pEC50 (Human betaherpesvirus 5 [1]): 6.62
- pEC50 (Human betaherpesvirus 5 [2]): 7.08
- pEC50 (Human betaherpesvirus 5 [3]): 6.68
- pEC50 (Human betaherpesvirus 5 [4]): 6.80
- fold change (FC) (Human betaherpesvirus 5 [5]): 15
- pEC50 (Human betaherpesvirus 5 [6]): 6.72
- fold change (FC) (Human betaherpesvirus 5 [7]): 15
- Ratio EC50 (Human betaherpesvirus 5 [8]): 2.1
- pEC50 (Human betaherpesvirus 5 [9]): 5.83
- inhibition (Human betaherpesvirus 5 [10]): Active
- pEC50 (Human betaherpesvirus 5 [11]): 6.70
- inhibition (Human betaherpesvirus 5 [12]): Active
- Ratio EC50 (Human betaherpesvirus 5 [13]): 3.1
- pEC50 (Human betaherpesvirus 5 [14]): 6.68
- pEC50 (Human betaherpesvirus 5 [15]): 7.02
- Ratio EC50 (Human betaherpesvirus 5 [16]): 0.9
- fold change (FC) (Human betaherpesvirus 5 [17]): 15
- pEC50 (Human betaherpesvirus 5 [18]): 6.54
- inhibition (Human betaherpesvirus 5 [19]): Active
- Ratio EC50 (Human betaherpesvirus 5 [20]): 2.6
- Ratio EC50 (Human betaherpesvirus 5 [21]): 1.7
- pEC50 (Human betaherpesvirus 5 [22]): 6.72
- Ratio EC50 (Human betaherpesvirus 5 [23]): 16
- Ratio EC50 (Human betaherpesvirus 5 [24]): 2.2
- Ratio EC50 (Human betaherpesvirus 5 [25]): 2.2
- Ratio EC50 (Human betaherpesvirus 5 [26]): 2
- Ratio EC50 (Human betaherpesvirus 5 [27]): 2
- inhibition (Human betaherpesvirus 5 [28]): Active
- pEC50 (Human betaherpesvirus 5 [29]): 6.64
- fold change (FC) (Human betaherpesvirus 5 [30]): 15
- inhibition (Human betaherpesvirus 5 [31]): Active
- Ratio EC50 (Human betaherpesvirus 5 [32]): 2.5
